In ChEMBL document CHEMBL2321688, “Acyclic nucleoside phosphonates containing a second phosphonate group are potent inhibitors of 6-oxopurine phosphoribosyltransferases and have antimalarial activity” (J Med Chem, 2013):

Experiments:
[1] = Cytotoxicity against thioguanine-resistant human C32TG cells harboring HGPRT deletion mutant assessed as inhibition of cell proliferation after 4 days by Coulter counter analysis; assay type: cell-based
Method in brief: (§1)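 Cell proliferation in human A549 lung carcinoma, C32 melanoma and C32-TG (thioguanine-resistant, HGPRT-deficient C32 mutant) cells. Seeded at 7,500 (A549) or 15,000 (C32, C32-TG) cells per well; serial compound dilutions added 24 hr later. Four days at 37 °C, then trypsinized and counted by Coulter Counter. CC50 = concentration giving 50% proliferation versus untreated cells, by extrapolation; mean ± SEM of two or three independent tests.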

[2] = Cytotoxicity against human A549 cells assessed as inhibition of cell proliferation after 4 days by Coulter counter analysis; assay type: cell-based; method in brief: as §1
[3] = Cytotoxicity against human C32 cells assessed as inhibition of cell proliferation after 4 days by Coulter counter analysis; assay type: cell-based; method in brief: as §1
Plasmodium falciparum [4] = assay: Antimalarial activity against wild type early trophozoite stage of Plasmodium falciparum D6 in human red blood cells assessed as [3H]hypoxanthine uptake after 96 hrs; assay type: functional, organism-based
Method in brief: (§2)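 P. falciparum cultured in RPMI-1640-LPLF with 10% human plasma, sorbitol-synchronised; assay started with >90% rings at 0.5% parasitaemia, 2% haematocrit in hypoxanthine-free medium. Ten 2-fold serial dilutions for 96 h, [3H]-hypoxanthine (0.2 µCi/well) added at ~48 h. IC50 from non-linear regression of incorporation versus log concentration; three independent experiments, mean ± SD.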

[5] = target: T1, Hypoxanthine-guanine phosphoribosyltransferase (Homo sapiens, UniProt P00492); assay: Inhibition of human N-terminal hexahistidine-tagged HGPRT
T1 sequence (P00492 whole entry): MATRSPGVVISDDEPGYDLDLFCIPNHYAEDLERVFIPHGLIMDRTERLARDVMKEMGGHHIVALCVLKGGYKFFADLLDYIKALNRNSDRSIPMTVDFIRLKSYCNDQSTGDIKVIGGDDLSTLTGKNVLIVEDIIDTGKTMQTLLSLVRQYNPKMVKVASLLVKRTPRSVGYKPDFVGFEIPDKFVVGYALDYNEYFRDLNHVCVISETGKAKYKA
Method in brief: (§3)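 N-terminal hexa-histidine tagged enzymes purified to homogeneity by IMAC. Ki from Hanes' plots with guanine fixed at 60 μM and PRib-PP varied (2-1000 μM) according to Km(app); one concentration of each inhibitor.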

[6] = Inhibition of Plasmodium falciparum HGXPRT
Method in brief: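 PfHGXPRT purified by a published procedure. Ki from Hanes' plots with guanine fixed at 60 μM and PRib-PP varied (2-1000 μM) according to Km(app); one concentration of each inhibitor.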

[7] = Inhibition of Plasmodium vivax N-terminal hexahistidine-tagged HGPRT; method in brief: as §3
Plasmodium falciparum [8] = assay: Antimalarial activity against chloroquine and pyrimethamine-resistant early trophozoite stage of Plasmodium falciparum W2 in human red blood cells assessed as [3H]hypoxanthine uptake after 96 hrs; assay type: functional, organism-based; method in brief: as §2

Row | SMILES | CC50 at 96 h [1] [µM] | CC50 at 96 h [2] [µM] | CC50 at 96 h [3] [µM] | IC50 (Plasmodium falciparum [4]) [µM] | Ki [5] [µM] | Ki [6] [µM] | Ki [7] [µM] | IC50 (Plasmodium falciparum [8]) [µM]
1 | Nc1nc2c(ncn2CCOCCP(=O)(O)O)c(=O)[nH]1 | > 300 | > 300 | > 300 | 242 | – | – | – | –
2 | Nc1nc2c(ncn2CC(COCP(=O)(O)O)COCP(=O)(O)O)c(=O)[nH]1 | > 300 | > 300 | > 300 | – | 0.03 | 0.07 | 0.6 | –
3 | CCOC(=O)[C@H](Cc1ccccc1)NP(=O)(COCC(COCP(=O)(N[C@@H](Cc1ccccc1)C(=O)OCC)N[C@@H](Cc1ccccc1)C(=O)OCC)Cn1cnc2c(=O)[nH]cnc21)N[C@@H](Cc1ccccc1)C(=O)OCC | 55 | 101 | 41 | 3.8 | – | – | – | 4
4 | CCOC(=O)[C@H](Cc1ccccc1)NP(=O)(COCC(COCP(=O)(N[C@@H](Cc1ccccc1)C(=O)OCC)N[C@@H](Cc1ccccc1)C(=O)OCC)Cn1cnc2c(=O)[nH]c(N)nc21)N[C@@H](Cc1ccccc1)C(=O)OCC | 109 | > 300 | 130 | 9.7 | – | – | – | 7.1
5 | CCCCCCCCCCCCCCCCOCCCOP(=O)(O)CCOCCn1cnc2c(=O)[nH]c(N)nc21 | 36 | 61 | 61 | 7.6 | – | – | – | 4.7
6 | CCOC(=O)[C@H](C)NP(=O)(CCOCCn1cnc2c(=O)[nH]c(N)nc21)N[C@@H](C)C(=O)OCC | > 300 | > 300 | > 300 | 42 | – | – | – | 48
7 | CCCCCCCCCCCCCCCCOCCCOP(=O)(CCOCCn1cnc2c(=O)[nH]c(N)nc21)OCCCOCCCCCCCCCCCCCCCC | > 300 | > 300 | > 300 | 59 | – | – | – | 68
8 | O=c1[nH]cnc2c1ncn2CC(COCP(=O)(O)O)COCP(=O)(O)O | – | – | – | – | 1 | 5 | 2 | –
9 | Nc1nc2c(ncn2CC(COCCP(=O)(O)O)OCCP(=O)(O)O)c(=O)[nH]1 (centres undefined) | – | – | – | – | 0.6 | 0.5 | 0.7 | –
10 | Nc1nc2c(ncn2C(COCP(=O)(O)O)COCP(=O)(O)O)c(=O)[nH]1 | – | – | – | – | 37 | 2 | 18 | –
